Activity calls are given as the source filed them.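 Rule for the calls, unless noted: active = Her2 level under about 52% in both replicate screens, with viability over 70% of control (limit read from the data); inconclusive = Her2 under the limit in one screen only, or viability under 70%; inactive = Her2 level above the set limit.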

Eleven compounds from PubChem BioAssay can be followed below.

A short description of assay [1]: reducers of endogenous Her2 protein level, primary screen, SKBR3 breast tumor cells, AlphaScreen, ATP viability (AID 461).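 For Her2 level: lower value means less Her2 protein in the cells.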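 For viability: percent of carrier control wells set as 100% viability.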 As to conditions: 18-24 h, measured here: SKBR3 viability, ATP luminescence, at 10 µM.
Assay [2] addresses Receptor tyrosine-protein kinase erbB-2 (Homo sapiens) (UniProt P04626). The description is as above. The settings on record: 18-24 h, at 10 µM, stronger effect = lower value.
Assay [3] can be described thus: SK-BR-3 cell growth inhibitors, pilot screen, 24 h, human (AID 572;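 active = viability at or below 10% of carrier control in both of two separate runs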;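 note: compound exposure lasted between 18 and 24 h rather than exactly 24 h; 100% = carrier-treated control wells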). The settings on record: SK-BR-3 viability, CellTiter-Glo luminescence, at 10 µM, stronger effect = lower value.
Assay [4] can be described thus: HUVEC growth inhibition – cell-based, human, primary screen (AID 575;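 active = viability at or below 30% in both replicate assays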;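 note: 100% = median of untreated cell wells with 0.1% DMSO on each plate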). The settings on record: HUVEC proliferation, CellTiter-Glo luminescence, 72 h; at 10 µM; stronger effect = lower value. The essentials:
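Material: primary human umbilical vein endothelial cells / Schedule: 72 h exposure, 37 °C, 5% CO2, 30 min RT equilibration / Signal: ATP-based CellTiter-Glo luminescent read / Read-out basis: percent of median DMSO-control luminescence / Control set: 32 DMSO-only cell-control wells (high), 32 MePR drug-control wells (low) per plate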

Assay [5] can be described thus: growth inhibitors of H69AR lung tumor, primary screen, human, duplicate replicates (AID 580;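 active = viability at or under a set limit in both replicates, limit being median viability minus 3 SD, cut at about 48% in these data, passing the limit was not always enough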;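 note: 100% = mean luminescence of untreated wells and 0% = no signal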). As to conditions: H69AR lung tumor cells viability, ATP luminescence, 72 h; at 10 µM; stronger effect = lower value.
A short description of assay [6]: reversal of MRP1-mediated doxorubicin resistance, pilot screen, H69AR cells, doxorubicin co-treatment (AID 601;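 active = viability loss from added drug above about 55%, and viability with drug at most 40%, in both replicates, limit read from the data, passing the limit was not always enough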). As to conditions: CellTiter-Glo, 72 h, at 10 µM; for differential viability (reversal): stronger effect = higher value.
The mark [7] stands for this setting: H69AR cells + 2 uM doxorubicin, measured here: viability with 2 uM doxorubicin, stronger effect = lower value.
[8] abbreviates: H69AR cells, compound alone cytotoxicity.

Sequence of Receptor tyrosine-protein kinase erbB-2 (Homo sapiens) (P04626 whole entry, looked up): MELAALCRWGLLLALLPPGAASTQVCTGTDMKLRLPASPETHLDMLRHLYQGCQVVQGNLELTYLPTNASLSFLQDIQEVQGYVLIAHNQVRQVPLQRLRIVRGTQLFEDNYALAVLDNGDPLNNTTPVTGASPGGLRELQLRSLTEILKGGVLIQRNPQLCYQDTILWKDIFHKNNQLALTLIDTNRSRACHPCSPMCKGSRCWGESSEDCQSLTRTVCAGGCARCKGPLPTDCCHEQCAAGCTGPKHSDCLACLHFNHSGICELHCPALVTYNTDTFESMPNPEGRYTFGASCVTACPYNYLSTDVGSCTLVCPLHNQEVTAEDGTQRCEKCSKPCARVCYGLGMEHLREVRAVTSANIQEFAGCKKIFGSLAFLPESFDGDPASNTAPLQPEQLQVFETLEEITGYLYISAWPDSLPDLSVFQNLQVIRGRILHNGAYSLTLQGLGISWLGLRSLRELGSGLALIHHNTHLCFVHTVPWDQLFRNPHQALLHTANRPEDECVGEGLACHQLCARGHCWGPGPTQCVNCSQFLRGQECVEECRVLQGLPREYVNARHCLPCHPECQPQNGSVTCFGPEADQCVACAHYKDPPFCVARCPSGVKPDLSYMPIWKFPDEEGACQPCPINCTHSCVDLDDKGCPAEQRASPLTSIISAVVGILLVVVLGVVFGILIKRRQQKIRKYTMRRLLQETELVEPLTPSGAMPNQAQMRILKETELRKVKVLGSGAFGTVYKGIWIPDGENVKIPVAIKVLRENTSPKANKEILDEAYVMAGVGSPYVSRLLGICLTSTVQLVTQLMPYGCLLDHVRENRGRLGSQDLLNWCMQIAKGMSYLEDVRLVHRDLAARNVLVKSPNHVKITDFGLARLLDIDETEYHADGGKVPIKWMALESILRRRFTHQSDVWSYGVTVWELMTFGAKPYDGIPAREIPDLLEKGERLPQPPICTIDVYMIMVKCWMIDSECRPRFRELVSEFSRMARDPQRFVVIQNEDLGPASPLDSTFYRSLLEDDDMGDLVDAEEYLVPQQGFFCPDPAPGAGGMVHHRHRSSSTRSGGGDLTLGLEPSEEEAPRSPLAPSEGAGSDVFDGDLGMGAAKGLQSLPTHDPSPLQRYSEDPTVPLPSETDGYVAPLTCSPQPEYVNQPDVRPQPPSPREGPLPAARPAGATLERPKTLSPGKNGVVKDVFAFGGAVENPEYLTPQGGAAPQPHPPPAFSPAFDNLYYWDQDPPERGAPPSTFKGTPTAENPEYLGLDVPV

In the case of `CCC(=O)O[C@]1(C(=O)CCl)[C@@H](C)C[C@H]2[C@@H]3CCC4=CC(=O)C=C[C@]4(C)[C@@]3(F)[C@@H](O)C[C@@]21C`, the viability in assay [1] is 122%; in assay [3] it was 122% (inactive); in assay [4], 84.9% (inactive); in assay [5] it was 87.3% (inactive); in assay [6] (setting [7]), 101%; in assay [6] (setting [8]), 87.3%. The Her2 level in assay [2] is 86.5% (inactive). The differential viability (reversal) in assay [6] (H69AR cells + 2 uM doxorubicin) is -13.3% (inactive).

In the case of `CCOc1ccc2nc(S(N)(=O)=O)sc2c1`, the viability in assay [1] is 127%; in assay [3], 127% (inactive); in assay [4], 59% (inactive); in assay [5], 67.6% (inactive); in assay [6] (setting [7]) it was 60.4%; in assay [6] (setting [8]), 67.6%. Further, the Her2 level in assay [2] was 92% (inactive). Moreover, the differential viability (reversal) in assay [6] (H69AR cells + 2 uM doxorubicin) is 7.23% (inactive).

With `CN1CCN2c3ccccc3Cc3ccccc3C2C1` (stereo not drawn), the viability in assay [1] is 82.5%; in assay [3] it was 82.5% (inactive); in assay [4], 73.4% (inactive); in assay [5] it was 90.2% (inactive); in assay [6] (setting [7]), 89.1%; in assay [6] (setting [8]), 90.2%. Besides, the Her2 level in assay [2] was 117% (inactive). For the same compound, the differential viability (reversal) in assay [6] (H69AR cells + 2 uM doxorubicin) was 1.02% (inactive).

In the case of `C[C@@H]1C[C@H]2[C@@H]3C[C@H](F)C4=CC(=O)C=C[C@]4(C)[C@@]3(F)[C@@H](O)C[C@]2(C)[C@@]1(O)C(=O)CO`, the viability in assay [1] is 74%; in assay [3], 74% (inactive); in assay [4], 113% (inactive); in assay [5], 92.7% (inactive); in assay [6] (setting [7]), 96.5%; in assay [6] (setting [8]) it was 92.7%. Besides, the Her2 level in assay [2] is 118% (inactive). Moreover, in assay [6] (H69AR cells + 2 uM doxorubicin), the differential viability (reversal) is -3.78% (inactive).

With `CO[C@@]1(NC(=O)CSCC#N)C(=O)N2C(C(=O)O)=C(CSc3nnnn3C)CS[C@@H]21`, the viability in assay [1] was 110%; in assay [3], 110% (inactive); in assay [4], 97% (inactive); in assay [5], 95% (inactive); in assay [6] (setting [7]), 101%; in assay [6] (setting [8]), 95%. In addition, the Her2 level in assay [2] is 136% (inactive). In addition, the differential viability (reversal) in assay [6] (H69AR cells + 2 uM doxorubicin) was -5.77% (inactive).

With `Cc1onc(-c2ccccc2)c1C(=O)N[C@@H]1C(=O)N2[C@@H]1SC(C)(C)[C@@H]2C(=O)O`, the viability in assay [1] is 108%; in assay [3], 108% (inactive); in assay [4], 91.1% (inactive); in assay [5], 101% (inactive); in assay [6] (setting [7]), 101%; in assay [6] (setting [8]), 101%. Further, the Her2 level in assay [2] was 100% (inactive). For the same compound, the differential viability (reversal) in assay [6] (H69AR cells + 2 uM doxorubicin) is 0% (inactive).

As for `CCCCCCCC(=O)OCC(=O)[C@@]1(O)CC[C@H]2[C@@H]3CCC4=CC(=O)CC[C@]4(C)[C@H]3[C@@H](O)C[C@@]21C`, the viability is 120% in assay [1]; 120% (inactive) in assay [3]; 97.6% (inactive) in assay [4]; 102% (inactive) in assay [5]; 107% in assay [6] (setting [7]); 102% in assay [6] (setting [8]). Also, in assay [2], the Her2 level is 102% (inactive). For the same compound, the differential viability (reversal) in assay [6] (H69AR cells + 2 uM doxorubicin) is -5.05% (inactive).

As for `CCN(CC)CCNC(=O)c1cc(S(C)(=O)=O)ccc1OC`, the viability in assay [1] is 114%; in assay [3] it was 114% (inactive); in assay [4], 102% (inactive); in assay [5], 111% (inactive); in assay [6] (setting [7]), 96.1%; in assay [6] (setting [8]), 111%. Moreover, the Her2 level in assay [2] was 95% (inactive). The differential viability (reversal) in assay [6] (H69AR cells + 2 uM doxorubicin) is 14.5% (inactive).

Take `CC(C)(C)NC[C@H](O)COc1nsnc1N1CCOCC1`: the viability is 112% in assay [1]; 112% (inactive) in assay [3]; 99.8% (inactive) in assay [4]; 106% (inactive) in assay [5]; 104% in assay [6] (setting [7]); 106% in assay [6] (setting [8]). In assay [2], the Her2 level is 110% (inactive). For the same compound, in assay [6] (H69AR cells + 2 uM doxorubicin), the differential viability (reversal) was 2.23% (inactive).

`Cc1ncc([N+](=O)[O-])n1CC(O)CCl` (stereo not drawn): the viability was 99.5% in assay [1]; 99.5% (inactive) in assay [3]; 108% (inactive) in assay [4]; 104% (inactive) in assay [5]; 104% in assay [6] (setting [7]); 104% in assay [6] (setting [8]). For the same compound, the Her2 level in assay [2] was 106% (inactive). In addition, the differential viability (reversal) in assay [6] (H69AR cells + 2 uM doxorubicin) was 0.25% (inactive).

For the compound `CC(C)[N+](C)(CCOC(=O)C1c2ccccc2Oc2ccccc21)C(C)C`, the viability in assay [1] was 108%; in assay [3], 108% (inactive); in assay [4], 100% (inactive); in assay [5] it was 88.1% (inactive); in assay [6] (setting [7]) it was 85.7%; in assay [6] (setting [8]), 88.1%. For the same compound, the Her2 level in assay [2] is 93% (inactive). In addition, the differential viability (reversal) in assay [6] (H69AR cells + 2 uM doxorubicin) was 2.38% (inactive).
